# Test results taken from ChEMBL document CHEMBL4411269, “Required Immunoproteasome Subunit Inhibition Profile for Anti-Inflammatory Efficacy and Clinical Candidate KZR-616 ((2 S,3 R)- N-(( S)-3-(Cyclopent-1-en-1-yl)-1-(( R)-2-methyloxiran-2-yl)-1-oxopropan-2-yl)-3-hydroxy-3-(4-methoxyphenyl)-2-(( S)-2-(2-morpholinoacetamido)propanamido)propenamide)” (J Med Chem, 2018).
# Active and inactive are the calls of the source. The rule behind the calls is not given here.
# Columns and labels:
# [1] = Half life in Sprague-Dawley rat at 2 to 9 mg/kg, iv administered as bolus dose by LC/MS-MS analysis; type: ADME, organism-based; settings: in vivo
# [2] = target: T1, Proteasome subunit beta type-5 (Mus musculus, UniProt O55234); test: Inhibition of 20S proteosome beta 5 in mouse A20 cells by ELISA; type: cell-based
# T1 sequence (O55234 whole entry): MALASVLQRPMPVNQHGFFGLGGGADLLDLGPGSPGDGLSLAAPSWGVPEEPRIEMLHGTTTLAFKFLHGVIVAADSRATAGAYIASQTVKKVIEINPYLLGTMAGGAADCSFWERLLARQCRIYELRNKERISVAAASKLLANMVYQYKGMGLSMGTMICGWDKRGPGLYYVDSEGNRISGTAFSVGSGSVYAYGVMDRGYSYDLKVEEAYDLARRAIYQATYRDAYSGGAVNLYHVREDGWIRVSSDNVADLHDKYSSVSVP
# [3] = target: T2, Proteasome subunit beta type-8 (Mus musculus, UniProt P28063); test: Inhibition of LMP7 in mouse A20 cells by ELISA; type: cell-based
# T2 sequence (P28063 whole entry): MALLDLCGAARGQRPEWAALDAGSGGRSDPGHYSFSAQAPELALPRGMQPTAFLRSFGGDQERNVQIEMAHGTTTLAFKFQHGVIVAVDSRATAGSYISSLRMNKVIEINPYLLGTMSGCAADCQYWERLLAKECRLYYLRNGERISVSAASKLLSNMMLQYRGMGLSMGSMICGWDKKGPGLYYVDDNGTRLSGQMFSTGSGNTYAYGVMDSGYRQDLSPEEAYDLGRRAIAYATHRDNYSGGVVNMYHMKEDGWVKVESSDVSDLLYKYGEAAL
# Summary of the method: (§1)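 Mouse A20 B-cell lymphoma cell lysate (1 mg/mL, hypotonic 20 mM Tris pH 8, 5 mM EDTA) treated with serially diluted compound for 1 h at 25 °C. Then 5 μM biotinylated active-site probe for 2 h at 25 °C, guanidine denaturation and streptavidin bead capture. Subunit-specific antibody and HRP chemiluminescence, signal normalized to protein, IC50 from percent activity versus DMSO controls.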
# [4] = Solubility of the compound in phosphate buffer at pH 7.2 at 10 mg/ml after 24 hrs by HPLC-UV method; type: physicochemical
# Summary of the method: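 Compound shaken at a target 10 mg/mL in 50 mM potassium phosphate buffer for 24 h at 25 °C, then centrifuged at 15 000 rpm for 15 min. Supernatant diluted 100-fold in DMSO and quantified by HPLC-UV (220/254/280 nm) against a three-level DMSO standard curve, in duplicate.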
# [5] = target: T3, Proteasome subunit beta type-9 (Mus musculus, UniProt P28076); test: Inhibition of LMP2 in mouse A20 cells by ELISA; type: cell-based; summary of the method: as §1
# T3 sequence (P28076 whole entry): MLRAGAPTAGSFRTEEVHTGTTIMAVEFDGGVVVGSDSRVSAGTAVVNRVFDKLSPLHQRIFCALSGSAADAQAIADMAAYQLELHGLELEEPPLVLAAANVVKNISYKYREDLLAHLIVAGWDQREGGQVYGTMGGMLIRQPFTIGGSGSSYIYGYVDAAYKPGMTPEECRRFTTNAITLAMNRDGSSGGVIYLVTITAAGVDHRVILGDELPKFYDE
# [6] = target: T4, Proteasome subunit beta type-9 (Homo sapiens, UniProt P28065); test: Inhibition of LMP2 in human MOLT4 cells by ELISA; type: cell-based
# T4 sequence (P28065 whole entry): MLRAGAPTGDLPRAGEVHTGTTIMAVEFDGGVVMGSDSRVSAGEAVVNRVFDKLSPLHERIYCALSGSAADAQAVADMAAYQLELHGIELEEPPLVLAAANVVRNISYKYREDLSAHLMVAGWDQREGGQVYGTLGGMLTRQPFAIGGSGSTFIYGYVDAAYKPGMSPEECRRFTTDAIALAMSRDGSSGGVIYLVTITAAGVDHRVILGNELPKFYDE
# [7] = target: T5, Proteasome Macropain subunit MB1 (Homo sapiens, UniProt P28074); test: Inhibition of 20S proteosome beta 5 in human MOLT4 cells by ELISA; type: cell-based
# T5 sequence (P28074 whole entry): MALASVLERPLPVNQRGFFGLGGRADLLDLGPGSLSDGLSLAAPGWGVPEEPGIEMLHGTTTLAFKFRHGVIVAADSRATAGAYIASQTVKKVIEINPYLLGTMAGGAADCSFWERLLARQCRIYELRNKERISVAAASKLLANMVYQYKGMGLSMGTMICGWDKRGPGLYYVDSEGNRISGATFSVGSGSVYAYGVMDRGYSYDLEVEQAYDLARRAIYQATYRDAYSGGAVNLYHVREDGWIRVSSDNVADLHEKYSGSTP
# [8] = target: T6, Proteasome subunit beta type-10 (Homo sapiens, UniProt P40306); test: Inhibition of MECL1 in human MOLT4 cells by ELISA; type: cell-based
# T6 sequence (P40306 whole entry): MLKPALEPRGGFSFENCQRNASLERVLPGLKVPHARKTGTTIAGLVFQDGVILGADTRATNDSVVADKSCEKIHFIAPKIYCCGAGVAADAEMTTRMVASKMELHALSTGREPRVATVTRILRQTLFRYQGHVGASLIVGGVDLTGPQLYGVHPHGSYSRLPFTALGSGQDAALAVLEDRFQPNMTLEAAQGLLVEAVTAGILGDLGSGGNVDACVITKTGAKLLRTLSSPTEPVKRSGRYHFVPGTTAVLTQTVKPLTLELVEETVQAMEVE
# [9] = target: T7, Proteasome subunit beta type-8 (Homo sapiens, UniProt P28062); test: Inhibition of LMP7 in human MOLT4 cells by ELISA; type: cell-based
# T7 sequence (P28062 whole entry): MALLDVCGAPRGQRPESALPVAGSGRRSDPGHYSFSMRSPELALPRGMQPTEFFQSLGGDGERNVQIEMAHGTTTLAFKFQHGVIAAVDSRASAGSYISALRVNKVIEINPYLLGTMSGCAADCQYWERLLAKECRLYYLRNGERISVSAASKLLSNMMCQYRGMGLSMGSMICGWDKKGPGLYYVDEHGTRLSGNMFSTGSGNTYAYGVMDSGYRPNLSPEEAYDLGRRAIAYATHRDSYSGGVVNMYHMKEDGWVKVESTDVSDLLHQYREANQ
# [10] = test system: PBMC; test: Antiinflammatory activity in human PBMC assessed as reduction in anti-CD3/CD28 antibody-stimulated IFN-gamma expression at 250 nM preincubated for 1 hr followed by anti-CD3/CD28 antibody stimulation measured after 24 hrs by ELISA; type: functional, cell-based
# Summary of the method: (§2)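 Healthy-donor PBMC, thawed from cryopreservation, 250 000 cells/well in RPMI 1640/5% FBS. Pretreated 1 h at 37 °C with compound alone or combined (0.1% DMSO final), washed 4 times, then stimulated 24 h with anti-CD3 and anti-CD28 antibodies. TNFα and IFNγ in supernatants by electrochemiluminescent ELISA; expressed relative to DMSO-treated controls (n = 6).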
# [11] = test system: PBMC; test: Antiinflammatory activity in human PBMC assessed as reduction in LPS-stimulated IL-6 expression at 250 nM preincubated for 1 hr followed by LPS stimulation measured after 24 hrs by ELISA; type: functional, cell-based
# Summary of the method: (§3)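 Cryopreserved healthy-donor PBMC in RPMI 1640 with 5% heat-inactivated FBS, 250 000 cells/well. Compound (0.1% DMSO final) for 1 h at 37 °C, 5% CO2, then 4 washes with medium. Stimulated with 1 μg/mL LPS for 24 h; supernatant TNFα, IL-6 and IL-12/23p40 by electrochemiluminescent immunoassay. Mean level relative to DMSO controls, n = 6.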
# [12] = test system: PBMC; test: Antiinflammatory activity in human PBMC assessed as reduction in LPS-stimulated TNF-alpha expression at 250 nM preincubated for 1 hr followed by LPS stimulation measured after 24 hrs by ELISA; type: functional, cell-based; summary of the method: as §3
# [13] = target: T8, Proteasome subunit beta type-10 (Mus musculus, UniProt O35955); test: Inhibition of MECL1 in mouse A20 cells by ELISA; type: cell-based; summary of the method: as §1
# T8 sequence (O35955 whole entry): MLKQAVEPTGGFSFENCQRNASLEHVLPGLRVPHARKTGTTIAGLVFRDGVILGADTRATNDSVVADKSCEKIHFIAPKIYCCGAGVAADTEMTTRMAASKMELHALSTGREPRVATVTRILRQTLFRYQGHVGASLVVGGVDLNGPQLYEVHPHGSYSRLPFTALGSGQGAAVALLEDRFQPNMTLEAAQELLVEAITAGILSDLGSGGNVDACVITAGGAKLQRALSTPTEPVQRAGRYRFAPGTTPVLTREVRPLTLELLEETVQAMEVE
# [14] = target: T9, Proteasome subunit beta type-9 (Homo sapiens) (UniProt P28065); test: Inhibition of LMP2 in human PBMC at 250 nM by ELISA
# T9 sequence (whole entry): T4 sequence (P28065 whole entry)
# Summary of the method: (§4)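 Cryopreserved healthy-donor human PBMC in RPMI 1640 with 5% heat-inactivated FBS, exposed to compound (0.1% DMSO final) for 1 h at 37 °C, 5% CO2, then washed. Subunit-specific active-site occupancy read by ProCISE: biotinylated active-site probe binding, denaturation, streptavidin capture, subunit-specific antibody and HRP chemiluminescence. Signal normalized to protein and expressed relative to DMSO controls.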
# [15] = target: T10, Proteasome subunit beta type-8 (Homo sapiens) (UniProt P28062); test: Inhibition of LMP7 in human PBMC at 250 nM by ELISA; summary of the method: as §4
# T10 sequence (whole entry): T7 sequence (P28062 whole entry)
# [16] = test system: PBMC; test: Antiinflammatory activity in human PBMC assessed as reduction in anti-CD3/CD28 antibody-stimulated TNF-alpha expression at 250 nM preincubated for 1 hr followed by anti-CD3/CD28 antibody stimulation measured after 24 hrs by ELISA; type: functional, cell-based; summary of the method: as §2
# [17] = test system: PBMC; test: Antiinflammatory activity in human PBMC assessed as reduction in LPS-stimulated p40 subunit of […] expression at 250 nM preincubated for 1 hr followed by LPS stimulation measured after 24 hrs by ELISA; type: functional, cell-based; summary of the method: as §3
# [18] = target: Proteasome subunit beta type-2 (Mus musculus, UniProt Q9R1P3); test: Inhibition of 20S proteosome beta 2 in mouse A20 cells by ELISA; type: cell-based
# Chain of Proteasome subunit beta type-2 (Q9R1P3 whole entry): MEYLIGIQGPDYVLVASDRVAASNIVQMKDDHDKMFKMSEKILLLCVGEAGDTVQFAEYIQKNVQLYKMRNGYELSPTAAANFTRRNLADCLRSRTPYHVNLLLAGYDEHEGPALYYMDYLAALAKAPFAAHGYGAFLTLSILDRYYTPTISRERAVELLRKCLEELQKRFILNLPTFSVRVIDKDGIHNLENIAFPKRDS
SMILES,IC50 [2],IC50 [3],solubility at 24 h [4],IC50 [5],IC50 [6],IC50 [7],IC50 [8],IC50 [9],other results
CC(C)C[C@H](NC(=O)[C@H](CCc1ccccc1)NC(=O)CN1CCOCC1)C(=O)N[C@@H](Cc1ccccc1)C(=O)N[C@@H](CC(C)C)C(=O)[C@@]1(C)CO1 [CARFILZOMIB],–,–,–,–,–,–,–,–,half-life [1]: < 15 min
COc1ccc(C[C@H](NC(=O)[C@@H](C)NC(=O)C2CCCCC2)C(=O)N[C@@H](Cc2ccccc2)C(=O)[C@@]2(C)CO2)cc1,118 nM,141 nM,12.1 µg/mL,–,–,–,–,–,–
CC1=C(C(=O)N[C@H](C)C(=O)N[C@@H](Cc2c[nH]c3ccccc23)C(=O)N[C@@H](Cc2ccccc2)C(=O)[C@@]2(C)CO2)Cc2ccccc21,1360 nM,573 nM,0.75 µg/mL,4780 nM,2210 nM,1670 nM,> 25000 nM,39 nM,–
COc1ccc(C[C@H](NC(=O)[C@@H](C)NC(=O)[C@H]2CC[C@H](O)CC2)C(=O)N[C@@H](Cc2ccccc2)C(=O)[C@@]2(C)CO2)cc1,507 nM,262 nM,240 µg/mL,–,3530 nM,782 nM,> 25000 nM,23 nM,–
COc1ccc(C[C@H](NC(=O)[C@H](C)NC(=O)CN2CCOCC2)C(=O)N[C@@H](Cc2ccccc2)C(=O)[C@@]2(C)CO2)cc1,401 nM,98 nM,< 0.5 µg/mL,328 nM,–,–,–,–,Activity [10]: Active; Activity [11]: Active; Activity [12]: Active; IC50 [13]: 699 nM; inhibition [14]: Active; inhibition [15]: Active; Activity [16]: Active; inhibition [17]: Active
COc1ccc(C[C@H](NC(=O)[C@H](C)NC(=O)CN2CCOCC2)C(=O)N[C@@H](CC2=CCCC2)C(=O)[C@@]2(C)CO2)cc1,694 nM,110 nM,2730 µg/mL,–,223 nM,–,–,–,–

# Second part, led by results:
IC50 [2],IC50 [3],solubility at 24 h [4],IC50 [5],IC50 [6],IC50 [7],IC50 [8],IC50 [9],SMILES,other results
6810 nM,556 nM,979 µg/mL,–,–,–,–,–,COc1ccc(C[C@H](NC(=O)[C@@H](C)NC(=O)[C@H]2CC[C@H](O)CC2)C(=O)N[C@@H](CC2CCC2)C(=O)[C@@]2(C)CO2)cc1,–
47 nM,50 nM,1.85 µg/mL,–,–,54 nM,–,38 nM,CC1=C(C(=O)N[C@@H](C)C(=O)N[C@@H](Cc2c[nH]c3ccccc23)C(=O)N[C@@H](Cc2ccccc2)C(=O)[C@@]2(C)CO2)Cc2ccccc21,–
2340 nM,764 nM,1.4 µg/mL,–,–,3620 nM,–,76 nM,COc1ccc(C[C@H](NC(=O)[C@@H](C)NC(=O)C2=C(C)c3ccccc3C2)C(=O)N[C@@H](Cc2ccccc2)C(=O)[C@@]2(C)CO2)cc1,–
38 nM,56 nM,–,415 nM,415 nM,39 nM,97 nM,49 nM,CC(C)C[C@H](NC(=O)CN1CCCCCC1)C(=O)N[C@@H](Cc1ccccc1)C(=O)N[C@@H](Cc1ccccc1)C(=O)[C@@]1(C)CO1,IC50 [13]: 159 nM; IC50 [18]: 141 nM
